ChEMBL document CHEMBL4152188, “Design, synthesis and biological evaluation of C(4) substituted monobactams as antibacterial agents against multidrug-resistant Gram-negative bacteria” (Eur J Med Chem, 2018)
Converted amounts (≈) assume the structure as drawn.

Columns and labels:
Format in all cases: functional
Klebsiella pneumoniae [1] = test: Antibacterial activity against KPC-2 producing Klebsiella pneumoniae isolate 209632 after 18 hrs by CLSI broth microdilution method; details: isolate 209632, 18 h
Pseudomonas aeruginosa [2] = test: Antibacterial activity against IMP-4 producing Pseudomonas aeruginosa isolate 207272 after 18 hrs in presence of BPL by CLSI broth microdilution method; details: isolate 207272, 18 h
Procedure, shortened: (§1)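 CLSI broth microdilution against clinical isolates (ESBL E. coli, KPC-2 MDR K. pneumoniae, IMP-4 MDR P. aeruginosa; five per species). Iron limitation: Mueller-Hinton broth supplemented with 16 mg/liter 2,2'-bipyridyl to complex iron and induce iron uptake systems. Read-out: MIC.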

Klebsiella pneumoniae [3] = test: Antibacterial activity against KPC-2 producing Klebsiella pneumoniae isolate 212423 after 18 hrs in presence of BPL by CLSI broth microdilution method; details: isolate 212423, 18 h; procedure, shortened: as §1
Escherichia coli [4] = test: Selectivity index, ratio of MIC for against extended-spectrum beta-lactamase producing Escherichia coli isolate 209285 to MIC for extended-spectrum beta-lactamase producing Escherichia coli isolate 209285 in presence of BPL
Pseudomonas aeruginosa [5] = test: Antibacterial activity against IMP-4 producing Pseudomonas aeruginosa isolate 209471 after 18 hrs in presence of BPL by CLSI broth microdilution method; details: isolate 209471, 18 h; procedure, shortened: as §1
Klebsiella pneumoniae [6] = test: Antibacterial activity against KPC-2 producing Klebsiella pneumoniae isolate 209735 after 18 hrs in presence of BPL by CLSI broth microdilution method; details: isolate 209735, 18 h; procedure, shortened: as §1
Klebsiella pneumoniae [7] = test: Antibacterial activity against KPC-2 producing Klebsiella pneumoniae isolate 209632 after 18 hrs in presence of BPL by CLSI broth microdilution method; details: isolate 209632, 18 h; procedure, shortened: as §1
Escherichia coli [8] = test: Selectivity index, ratio of MIC for against extended-spectrum beta-lactamase producing Escherichia coli isolate 208687 to MIC for extended-spectrum beta-lactamase producing Escherichia coli isolate 208687 in presence of BPL
Escherichia coli [9] = test: Antibacterial activity against extended-spectrum beta-lactamase producing Escherichia coli isolate 209285 after 18 hrs by CLSI broth microdilution method; details: isolate 209285, 18 h
Escherichia coli [10] = test: Selectivity index, ratio of MIC for against extended-spectrum beta-lactamase producing Escherichia coli isolate 106342 to MIC for extended-spectrum beta-lactamase producing Escherichia coli isolate 106342 in presence of BPL
Klebsiella pneumoniae [11] = test: Antibacterial activity against KPC-2 producing Klebsiella pneumoniae isolate 212423 after 18 hrs by CLSI broth microdilution method; details: isolate 212423, 18 h
Klebsiella pneumoniae [12] = test: Selectivity index, ratio of MIC for against KPC-2 producing Klebsiella pneumoniae isolate 212423 to MIC for against KPC-2 producing Klebsiella pneumoniae isolate 212423 in presence of BPL
Pseudomonas aeruginosa [13] = test: Antibacterial activity against IMP-4 producing Pseudomonas aeruginosa isolate 208247 after 18 hrs by CLSI broth microdilution method; details: isolate 208247, 18 h
Escherichia coli [14] = test: Selectivity index, ratio of MIC for against Escherichia coli isolate 210737 to MIC for Escherichia coli isolate 210737 in presence of BPL
Escherichia coli [15] = test: Antibacterial activity against Escherichia coli isolate 210737 after 18 hrs by CLSI broth microdilution method; details: isolate 210737, 18 h
Escherichia coli [16] = test: Antibacterial activity against extended-spectrum beta-lactamase producing Escherichia coli isolate 212648 after 18 hrs in presence of BPL by CLSI broth microdilution method; details: isolate 212648, 18 h; procedure, shortened: as §1
Escherichia coli [17] = test: Antibacterial activity against extended-spectrum beta-lactamase producing Escherichia coli isolate 208687 after 18 hrs by CLSI broth microdilution method; details: isolate 208687, 18 h
Klebsiella pneumoniae [18] = test: Selectivity index, ratio of MIC for against KPC-2 producing Klebsiella pneumoniae isolate 209735 to MIC for against KPC-2 producing Klebsiella pneumoniae isolate 209735 in presence of BPL
Escherichia coli [19] = test: Selectivity index, ratio of MIC for against extended-spectrum beta-lactamase producing Escherichia coli isolate 212648 to MIC for extended-spectrum beta-lactamase producing Escherichia coli isolate 212648 in presence of BPL
Pseudomonas aeruginosa [20] = test: Antibacterial activity against IMP-4 producing Pseudomonas aeruginosa isolate 209321 after 18 hrs in presence of BPL by CLSI broth microdilution method; details: isolate 209321, 18 h; procedure, shortened: as §1
Klebsiella pneumoniae [21] = test: Selectivity index, ratio of MIC for against KPC-2 producing Klebsiella pneumoniae isolate 212229 to MIC for against KPC-2 producing Klebsiella pneumoniae isolate 212229 in presence of BPL
Klebsiella pneumoniae [22] = test: Antibacterial activity against KPC-2 producing Klebsiella pneumoniae isolate 209735 after 18 hrs by CLSI broth microdilution method; details: isolate 209735, 18 h
Klebsiella pneumoniae [23] = test: Antibacterial activity against KPC-2 producing Klebsiella pneumoniae isolate 212232 after 18 hrs by CLSI broth microdilution method; details: isolate 212232, 18 h
Escherichia coli [24] = test: Antibacterial activity against Escherichia coli isolate 210737 after 18 hrs in presence of BPL by CLSI broth microdilution method; details: isolate 210737, 18 h; procedure, shortened: as §1
Pseudomonas aeruginosa [25] = test: Antibacterial activity against IMP-4 producing Pseudomonas aeruginosa isolate 212886 after 18 hrs by CLSI broth microdilution method; details: isolate 212886, 18 h
Pseudomonas aeruginosa [26] = test: Selectivity index, ratio of MIC for against IMP-4 producing Pseudomonas aeruginosa isolate 207272 to MIC for against IMP-4 producing Pseudomonas aeruginosa isolate 207272 in presence of BPL
Pseudomonas aeruginosa [27] = test: Antibacterial activity against IMP-4 producing Pseudomonas aeruginosa isolate 209471 after 18 hrs by CLSI broth microdilution method; details: isolate 209471, 18 h
Pseudomonas aeruginosa [28] = test: Antibacterial activity against IMP-4 producing Pseudomonas aeruginosa isolate 208247 after 18 hrs in presence of BPL by CLSI broth microdilution method; details: isolate 208247, 18 h; procedure, shortened: as §1
Escherichia coli [29] = test: Antibacterial activity against extended-spectrum beta-lactamase producing Escherichia coli isolate 106342 after 18 hrs in presence of BPL by CLSI broth microdilution method; details: isolate 106342, 18 h; procedure, shortened: as §1
Escherichia coli [30] = test: Antibacterial activity against extended-spectrum beta-lactamase producing Escherichia coli isolate 208687 after 18 hrs in presence of BPL by CLSI broth microdilution method; details: isolate 208687, 18 h; procedure, shortened: as §1
Klebsiella pneumoniae [31] = test: Selectivity index, ratio of MIC for against KPC-2 producing Klebsiella pneumoniae isolate 209632 to MIC for against KPC-2 producing Klebsiella pneumoniae isolate 209632 in presence of BPL
Escherichia coli [32] = test: Antibacterial activity against extended-spectrum beta-lactamase producing Escherichia coli isolate 209285 after 18 hrs in presence of BPL by CLSI broth microdilution method; details: isolate 209285, 18 h; procedure, shortened: as §1
Escherichia coli [33] = test: Antibacterial activity against extended-spectrum beta-lactamase producing Escherichia coli isolate 212648 after 18 hrs by CLSI broth microdilution method; details: isolate 212648, 18 h
Pseudomonas aeruginosa [34] = test: Antibacterial activity against IMP-4 producing Pseudomonas aeruginosa isolate 212886 after 18 hrs in presence of BPL by CLSI broth microdilution method; details: isolate 212886, 18 h; procedure, shortened: as §1
Pseudomonas aeruginosa [35] = test: Antibacterial activity against IMP-4 producing Pseudomonas aeruginosa isolate 209321 after 18 hrs by CLSI broth microdilution method; details: isolate 209321, 18 h
Klebsiella pneumoniae [36] = test: Antibacterial activity against KPC-2 producing Klebsiella pneumoniae isolate 212229 after 18 hrs by CLSI broth microdilution method; details: isolate 212229, 18 h
Pseudomonas aeruginosa [37] = test: Antibacterial activity against IMP-4 producing Pseudomonas aeruginosa isolate 207272 after 18 hrs by CLSI broth microdilution method; details: isolate 207272, 18 h
Pseudomonas aeruginosa [38] = test: Selectivity index, ratio of MIC for against IMP-4 producing Pseudomonas aeruginosa isolate 208247 to MIC for against IMP-4 producing Pseudomonas aeruginosa isolate 208247 in presence of BPL
Klebsiella pneumoniae [39] = test: Antibacterial activity against KPC-2 producing Klebsiella pneumoniae isolate 212229 after 18 hrs in presence of BPL by CLSI broth microdilution method; details: isolate 212229, 18 h; procedure, shortened: as §1
Escherichia coli [40] = test: Antibacterial activity against extended-spectrum beta-lactamase producing Escherichia coli isolate 106342 after 18 hrs by CLSI broth microdilution method; details: isolate 106342, 18 h
Klebsiella pneumoniae [41] = test: Selectivity index, ratio of MIC for against KPC-2 producing Klebsiella pneumoniae isolate 212232 to MIC for against KPC-2 producing Klebsiella pneumoniae isolate 212232 in presence of BPL
Klebsiella pneumoniae [42] = test: Antibacterial activity against KPC-2 producing Klebsiella pneumoniae isolate 212232 after 18 hrs in presence of BPL by CLSI broth microdilution method; details: isolate 212232, 18 h; procedure, shortened: as §1

Cc1csc(SC[C@@H]2[C@H](NC(=O)/C(=N\OC(c3cc(=O)c(O)cn3O)C(C)C)c3csc(N)n3)C(=O)N2S(=O)(=O)O)n1 (some centres not stated)
MIC (Klebsiella pneumoniae [1]): 1 µg/mL (≈ 1.52 µM) | MIC (Pseudomonas aeruginosa [2]): 64 µg/mL | MIC (Klebsiella pneumoniae [3]): 1 µg/mL | Selectivity Index (Escherichia coli [4]): 2 | MIC (Pseudomonas aeruginosa [5]): > 64 µg/mL | MIC (Klebsiella pneumoniae [6]): 2 µg/mL | MIC (Klebsiella pneumoniae [7]): 0.5 µg/mL | Selectivity Index (Escherichia coli [8]): 8 | MIC (Escherichia coli [9]): 2 µg/mL (≈ 3.03 µM) | Selectivity Index (Escherichia coli [10]): 1 | MIC (Klebsiella pneumoniae [11]): 2 µg/mL (≈ 3.03 µM) | Selectivity Index (Klebsiella pneumoniae [12]): 2 | MIC (Pseudomonas aeruginosa [13]): 64 µg/mL (≈ 97 µM) | Selectivity Index (Escherichia coli [14]): 2 | MIC (Escherichia coli [15]): 0.5 µg/mL (≈ 0.758 µM) | MIC (Escherichia coli [16]): 1 µg/mL | MIC (Escherichia coli [17]): 2 µg/mL (≈ 3.03 µM) | Selectivity Index (Klebsiella pneumoniae [18]): 1 | Selectivity Index (Escherichia coli [19]): 1 | MIC (Pseudomonas aeruginosa [20]): > 64 µg/mL | Selectivity Index (Klebsiella pneumoniae [21]): 2 | MIC (Klebsiella pneumoniae [22]): 2 µg/mL (≈ 3.03 µM) | MIC (Klebsiella pneumoniae [23]): 2 µg/mL (≈ 3.03 µM) | MIC (Escherichia coli [24]): 0.25 µg/mL | MIC (Pseudomonas aeruginosa [25]): > 64 µg/mL | Selectivity Index (Pseudomonas aeruginosa [26]): 1 | MIC (Pseudomonas aeruginosa [27]): > 64 µg/mL | MIC (Pseudomonas aeruginosa [28]): 64 µg/mL | MIC (Escherichia coli [29]): 2 µg/mL | MIC (Escherichia coli [30]): 0.25 µg/mL | Selectivity Index (Klebsiella pneumoniae [31]): 2 | MIC (Escherichia coli [32]): 1 µg/mL | MIC (Escherichia coli [33]): 1 µg/mL (≈ 1.52 µM) | MIC (Pseudomonas aeruginosa [34]): > 64 µg/mL | MIC (Pseudomonas aeruginosa [35]): > 64 µg/mL | MIC (Klebsiella pneumoniae [36]): 1 µg/mL (≈ 1.52 µM) | MIC (Pseudomonas aeruginosa [37]): 64 µg/mL (≈ 97 µM) | Selectivity Index (Pseudomonas aeruginosa [38]): 1 | MIC (Klebsiella pneumoniae [39]): 0.5 µg/mL | MIC (Escherichia coli [40]): 2 µg/mL (≈ 3.03 µM) | Selectivity Index (Klebsiella pneumoniae [41]): 2 | MIC (Klebsiella pneumoniae [42]): 1 µg/mL
